For series [1], the target named is Apoptosis regulator Bcl-2 (Homo sapiens, UniProt P10415). Description: Binding affinity to Bcl-2 (unknown origin) assessed as dissociation constant incubated for 1 hrs by TR-FRET assay.
The test system of series [2] is NCI-H1650. As to the kind of experiment: Antitumor activity against human NCI-H1650 cells xenografted in SCID-bg mouse assessed as maximum tumor growth inhibition at 25 mg/kg, po administered daily for 14 days relative to control. It counts as functional. Conditions: NCI-H1650, 336 h, time 14 day, read-out: TGI. The method, boiled down:
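NCI-H1650 NSCLC xenografts, ten mice per group. Arms: vehicle; docetaxel iv once at 7.5 mg/kg; oral agent daily for 14 days at 25 mg/kg; and the two combined. TGImax = 100(1 − Tv/Cv) from mean volumes. TGD = 100(T/C − 1) from median times to reach 1 cm3.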
For orientation: Xenograft models place foreign cells or tissue in a host animal.

Series [3] concerns MDA-MB-231. Description: Antitumor activity against LC3 positive human MDA-MB-231 cells xenografted in SCID mouse assessed as tumor growth delay at 25 mg/kg, po administered daily for 14 days relative to control. It is filed as functional. As to conditions: time 14 day. Put shortly:
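MDA-MB-231 LC3 metastatic breast cancer xenograft, 10 mice per group, with a vehicle control. Dosing: oral agent 25 mg/kg daily for 14 days; docetaxel 7.5 mg/kg iv once; combination gives both regimens. Mean tumor volumes tracked. TGImax = 100(1 − Tv/Cv) from mean treated vs control volumes. TGD = 100(T/C − 1) from median times to reach 1 cm3.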

Series [4] is described as follows: Toxicity in po dosed SCID mouse assessed as tolerance. Conditions: in vivo. It counts as organism-based.
Series [5] is described as follows: Toxicity in po dosed SCID-bg mouse assessed as tolerance in presence of docetaxel. Conditions: in vivo. It counts as organism-based.
The test system of series [6] is NCI-H747. As to the kind of experiment: Synergistic antitumor activity against human NCI-H747 cells xenografted in po dosed SCID-bg mouse assessed as maximum tumor growth inhibition in presence of docetaxel relative to control. It is filed as functional. The method, boiled down: (§1)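 Xenografts dosed with oral inhibitor plus intravenous docetaxel. TGImax = 100(1 − Tv/Cv), from mean treated and control tumor volumes; TGD = 100(T/C − 1), from median times to reach 1 cm3. Group size 5 mice (NCI-H747, A549-FP3, EBC-1, OVCAR-5), 8 (NCI-H358), 10 (NCI-H1650).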

Series [7] concerns NCI-H747. Description: Synergistic antitumor activity against human NCI-H747 cells xenografted in po dosed SCID-bg mouse assessed as tumor growth delay in presence of docetaxel relative to control. It is filed as functional. Put shortly: as §1
In series [8] the test system is A549. Description: Antitumor activity against 3 times passaged human A549 cells xenografted in po dosed SCID mouse assessed as maximum tumor growth inhibition relative to control. It is filed as functional.
A short description of series [9]: Toxicity in po dosed SCID mouse assessed as tolerance in presence of docetaxel. It counts as organism-based. Conditions: in vivo.
A short description of series [10]: Toxicity in Sprague-Dawley rat assessed as inhibition of granulopoiesis by measuring reduction in neutrophil count at 7 mg/kg, po administered daily for 5 days measured on day 6 by microscopic analysis relative to control. It counts as organism-based. As to conditions: in vivo, 144 h, time 6 day. Put shortly:
(§2)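 Male Sprague-Dawley rats, n = 10 per group: docetaxel 5 mg/kg i.v. once, or oral inhibitor daily for 5 days (30, 50 or 7 mg/kg depending on agent), alone or combined with docetaxel, against vehicles. Total neutrophil and platelet counts in blood collected on day 6; Tukey-Kramer test versus vehicle.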

Series [11] can be described thus: Toxicity in Sprague-Dawley rat assessed as inhibition of […] by measuring reduction in circulating platelets at 7 mg/kg, po administered daily for 5 days and measured on day 6 by microscopic analysis. It is filed as organism-based. Conditions: in vivo, 144 h, time 6 day. The method, boiled down:
as §2

For series [12], the system named is NCI-H146. Description: Induction of apoptosis in Bcl-xl dependent human NCI-H146 cells assessed as accumulation of caspase-dependent sub G0-G1 DNA content upto 5000 nM incubated for 24 hrs by fluorescence-activated cell sorting analysis. It is filed as functional, cell-based. Put shortly:
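NCI-H146 cells were preincubated for 1 h with or without the caspase inhibitor Z-VAD-fmk (75 μM). They were then exposed to increasing concentrations for 24 h. Sub-G0-G1 DNA content was measured by fluorescence-activated cell sorting.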

Series [13] deals with MDA-MB-361. Description: Synergistic antiproliferative activity against human MDA-MB-361 cells assessed as reduction in cell viability by measuring bliss sum score incubated for 72 hrs in presence of docetaxel by CellTiter-Glo cell vaibility assay. It counts as functional. For orientation: ATP-based viability assays read luminescence as a measure of living cells.
The subject of series [14] is Hs-578T. As to the kind of experiment: Synergistic antiproliferative activity against human Hs-578T cells assessed as reduction in cell viability by measuring bliss sum score incubated for 72 hrs in presence of docetaxel by CellTiter-Glo cell vaibility assay. It counts as functional.
For series [15], the system named is BT-20. As to the kind of experiment: Synergistic antiproliferative activity against human BT-20 cells assessed as reduction in cell viability by measuring bliss sum score incubated for 72 hrs in presence of docetaxel by CellTiter-Glo cell vaibility assay. It is filed as functional.
The subject of series [16] is NCI-H661. As to the kind of experiment: Synergistic antiproliferative activity against human NCI-H661 cells assessed as reduction in cell viability by measuring bliss sum score incubated for 72 hrs in presence of docetaxel by CellTiter-Glo cell vaibility assay. It counts as functional.
Series [17] has as its system NCI-H838. As to the kind of experiment: Synergistic antiproliferative activity against human NCI-H838 cells assessed as reduction in cell viability by measuring bliss sum score incubated for 72 hrs in presence of docetaxel by CellTiter-Glo cell vaibility assay. It is filed as functional.
The subject of series [18] is OVCAR-8. As to the kind of experiment: Synergistic antiproliferative activity against human OVCAR-8 cells assessed as reduction in cell viability by measuring bliss sum score incubated for 72 hrs in presence of docetaxel by CellTiter-Glo cell vaibility assay. It is filed as functional.
Series [19] deals with SK-OV-3. As to the kind of experiment: Synergistic antiproliferative activity against human SK-OV-3 cells assessed as reduction in cell viability by measuring bliss sum score incubated for 72 hrs in presence of docetaxel by CellTiter-Glo cell vaibility assay. It is filed as functional.
The subject of series [20] is ZR-75-30. As to the kind of experiment: Antagonistic antiproliferative activity against human ZR-75-30 cells assessed as reduction in cell viability by measuring bliss sum score incubated for 72 hrs in presence of docetaxel by CellTiter-Glo cell vaibility assay. It counts as functional.
Series [21] relates to HCC2218. As to the kind of experiment: Antagonistic antiproliferative activity against human HCC2218 cells assessed as reduction in cell viability by measuring bliss sum score incubated for 72 hrs in presence of docetaxel by CellTiter-Glo cell vaibility assay. It is filed as functional.
Series [22] concerns ZR-75-1. As to the kind of experiment: Induction of apoptosis in human ZR-75-1 cells assessed as accumulation of cells with sub-G0-G1 DNA content at 1 uM incubated for 48 hrs in presence of docetaxel by flow cytometric analysis. It counts as functional, cell-based. For orientation: In flow cytometry, cells or beads pass a laser one at a time.
Series [23] relates to T47D. Description: Induction of apoptosis in human T47D cells assessed as accumulation of cells with sub-G0-G1 DNA content at 1 uM incubated for 48 hrs in presence of docetaxel by flow cytometric analysis. It counts as functional, cell-based.
Series [24] relates to MDA-MB-231. As to the kind of experiment: Induction of apoptosis in human MDA-MB-231 cells assessed as accumulation of cells with sub-G0-G1 DNA content at 1 uM incubated for 48 hrs in presence of docetaxel by flow cytometric analysis. It counts as functional, cell-based.
For series [25], the system named is UAC812. Description: Induction of apoptosis in UAC812 (unknown origin) cells assessed as accumulation of cells with sub-G0-G1 DNA content at 1 uM incubated for 48 hrs in presence of docetaxel by flow cytometric analysis. It counts as functional, cell-based.
The subject of series [26] is HCC1806. As to the kind of experiment: Induction of apoptosis in human HCC1806 cells assessed as accumulation of cells with sub-G0-G1 DNA content at 1 uM incubated for 48 hrs in presence of docetaxel by flow cytometric analysis. It counts as functional, cell-based.

The source made the active and inactive calls. The calls are words filed in the database; no cut-off is given here.

Chain of Apoptosis regulator Bcl-2 (P10415 whole entry): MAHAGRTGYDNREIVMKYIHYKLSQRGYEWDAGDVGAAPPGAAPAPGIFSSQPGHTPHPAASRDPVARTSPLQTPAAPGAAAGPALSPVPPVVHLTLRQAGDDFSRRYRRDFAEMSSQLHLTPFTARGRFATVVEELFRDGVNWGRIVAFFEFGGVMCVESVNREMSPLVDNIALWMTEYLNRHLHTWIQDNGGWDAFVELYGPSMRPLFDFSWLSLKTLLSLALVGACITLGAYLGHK

Usually Ki stands for a measure of affinity in units of concentration, obtained from inhibition or displacement. The TGI is how far tumour growth fell short of that in controls. Take `Cc1c(-c2ccc(N3CCc4cccc(C(=O)Nc5nc6ccccc6s5)c4C3)nc2C(=O)O)cnn1CC12CC3CC(CC(C3)C1)C2`: the inhibitory constant (Ki) in series [1] came to 6 nM. For the same compound, the inhibition in vivo at 25 mg/kg in series [2] was determined as 48%. Also, the Activity is recorded as 55% in [3]; “Non-Toxic” in series [4]; “Non-Toxic” in series [5]; 167% in series [7]; “Non-Toxic” in series [9]; “Non-Toxic” in series [10]. In series [11], the Activity result is “Toxic”. Also, the TGI in series [6] is on record as 84%; in series [8], 67%.
With `CN(C)CC#Cc1ccc(OCCCc2sc(N3CCc4cccc(C(=O)Nc5nc6ccccc6s5)c4C3)nc2C(=O)O)c(F)c1` [A-1155463], the outcome in series [12] was Active. Further, the Activity_index turned out to be 110 in series [13]; 62 in [14]; 260 in series [15]; 94 in series [16]; 128 in series [17]; 159 in series [18]. Besides, the Activity_index in series [19] is 747; in series [20] it was -265; in series [21], -250.
As for `CC1(C)CCC(c2ccc(Cl)cc2)=C(CN2CCN(c3ccc(C(=O)NS(=O)(=O)c4ccc(N[C@H](CCN5CCOCC5)CSc5ccccc5)c(S(=O)(=O)C(F)(F)F)c4)cc3)CC2)C1` [NAVITOCLAX], the result in series [22], in [23], in series [24], in [25] and in series [26] was Active.
